# Tests used:
# [1] = tested on: Staphylococcus aureus; assay: microbe, parasite or virus in culture; settings: ATCC 9144, 24 h, read-out: IZ
# [2] = tested on: Staphylococcus aureus; assay: Antibacterial activity against Staphylococcus aureus ATCC 9144 after 24 hrs by agar streak dilution method; assay type: functional; settings: ATCC 9144, 24 h
# How it was run: (§1)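 Agar streak dilution MIC. Stock […] in dimethyl formamide. Graded quantities go into molten sterile nutrient agar, poured at 40–50 °C to 3–4 mm depth and left to solidify. Plates are streaked with about 10⁵ cfu/ml bacterial suspension and incubated 24 h at 37 °C. MIC is the lowest concentration with no visible growth.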
# [3] = tested on: Staphylococcus epidermidis; assay: microbe, parasite or virus in culture; settings: ATCC 155, 24 h, read-out: IZ
# [4] = tested on: Micrococcus luteus; assay: Antibacterial activity against Micrococcus luteus ATCC 4698 at 100 ug/disk after 24 hrs by paper disk diffusion technique; assay type: functional; settings: NCTC 2665, 24 h, read-out: IZ
# [5] = tested on: Pseudomonas aeruginosa; assay: microbe, parasite or virus in culture; settings: ATCC 2853, 24 h, read-out: IZ
# [6] = tested on: Klebsiella pneumoniae; assay: Antibacterial activity against Klebsiella pneumoniae ATCC 11298 after 24 hrs by agar streak dilution method; assay type: functional; settings: ATCC 11298, 24 h
# How it was run: as §1
# [7] = tested on: Micrococcus luteus; assay: Antibacterial activity against Micrococcus luteus ATCC 4698 after 24 hrs by agar streak dilution method; assay type: functional; settings: NCTC 2665, 24 h
# How it was run: as §1
# [8] = tested on: Escherichia coli; assay: microbe, parasite or virus in culture; settings: ATCC 25922, 24 h, read-out: IZ
# [9] = tested on: Bacillus cereus; assay: Antibacterial activity against Bacillus cereus ATCC 11778 at 100 ug/disk after 24 hrs by paper disk diffusion technique; assay type: functional; settings: ATCC 11778, 24 h, read-out: IZ
# [10] = tested on: Staphylococcus epidermidis; assay: Antibacterial activity against Staphylococcus epidermidis ATCC 155 after 24 hrs by agar streak dilution method; assay type: functional; settings: ATCC 155, 24 h
# How it was run: as §1
# [11] = tested on: Klebsiella pneumoniae; assay: microbe, parasite or virus in culture; settings: ATCC 11298, 24 h, read-out: IZ
# [12] = tested on: Bacillus cereus; assay: Antibacterial activity against Bacillus cereus ATCC 11778 after 24 hrs by agar streak dilution method; assay type: functional; settings: ATCC 11778, 24 h
# How it was run: as §1
smiles,measurement,setting,value
O=C(O)c1cn(C2CC2)c2cc(N3CCNCC3)c(F)cc2c1=O [CIPROFLOXACIN],zone of inhibition at 100 µg/disc,[1],29 mm
same,MIC,[2],0.2 µg/mL
same,zone of inhibition at 100 µg/disc,[3],31 mm
same,zone of inhibition at 100 µg/disc,[4],30 mm
same,zone of inhibition at 100 µg/disc,[5],33 mm
same,MIC,[6],0.1 µg/mL
same,MIC,[7],0.1 µg/mL
same,zone of inhibition at 100 µg/disc,[8],32 mm
same,zone of inhibition at 100 µg/disc,[9],29 mm
same,MIC,[10],0.39 µg/mL
same,zone of inhibition at 100 µg/disc,[11],33 mm
same,MIC,[12],0.3 µg/mL
